Test: Toxicity liver stage against HepG2, at 10uM
Type: cell-based
Set-up: test concentration 10 uM, cell line HepG2-A16-CD81EGFP
Settings: human, HepG2-A16-CD81EGFP cells; read-out: INHIBITION
How it was run: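 Uninfected HepG2-A16-CD81EGFP cells, 3 × 10^3 per well, 1536-well, plated on prespotted compound at 10 μM final, parasite-free screening media added to match infected plates; puromycin 10 μM positive, DMSO 0.5% negative; run in parallel with 48 h PbLuc assay at 37 °C, 5% CO2; viability by CellTiter-Glo luminescence, normalized to controls.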

SMILES | cytotoxicity at 10 µM [%]
COc1ccc(CN2CC(O)CN(C(=O)c3ccccc3)CC2=O)cc1 (configuration not stated) | 0.331
COc1ccc(Cl)cc1C(=O)NCC1CCN(C(=O)c2ccoc2)CC1 | 10.1
CS(=O)(=O)NCCn1ccc(-c2cccs2)n1 | 1.43
N#CCC(=O)NCc1nnc2n1CCN(Cc1ccco1)C2 | -139
CCCOc1cccc(C(=O)Oc2cc(=O)n3cccc(C)c3n2)c1 | 12.1
CC1CCCN(c2ncc(C(=O)NCc3ccc(F)c(Cl)c3)c(N)n2)C1 (configuration not stated) | -2.83
CC(C)CN1CCn2c(nc3cc(C(=O)NC(C)C)ccc32)C1 | 0.889
Cc1nsc(C(=O)N2CCc3ccccc3C2)n1 | 5.86
CSc1[nH]nc(NC(=O)c2ccccc2)c1C#N | -9.59
C=C/C=c1\c(=C/C)oc2c(NCc3ccccc3)nc(CC)nc12 | 10.4
CCc1cc(OC)c(OC)cc1C(=O)Nc1cccnc1 | 4.94
Cc1nn(C)c2c(N3CCSCC3)nc(C3CC3)nc12 | 7.29
COc1cc(NCc2ccc(Cl)cc2)c(-c2nn[nH]n2)cc1OC | 10.1
O=C(NCCO)C1(CC2CC(c3ccc(F)cc3)=NO2)CCOCC1 (configuration not stated) | -2.55
CCNC(=O)[C@@H]1CN(Cc2ccccc2)C[C@H]1C(=O)c1ccc(F)cc1 | 3.38
COCCC(=O)N1CCCC1c1nc(C)c2c(n1)N(C)C(=O)CC2 (configuration not stated) | -1.04
CN1C[C@@H](C(=O)N2CCOCC2)[C@@]2(CCc3ccccc3C(=O)N2)C1 | 9.87
Cc1nn(C)cc1S(=O)(=O)N(C)[C@@H]1CCC[C@@H](n2ccnc2)[C@@H]1O | -2.78
Cc1cc(-c2ccc(=O)n(C3CCN(C(=O)C4CC4)CC3)n2)c(C)o1 | 4.79
Cc1ccc(NCC2(O)CCNCC2)cc1C | 2.27
CC(C)C(NC(=O)c1ccc(N2CCOCC2)nc1)c1cccs1 (configuration not stated) | -44
CCCNC(=O)C[S+]([O-])Cc1csc(C2CCCCC2)n1 (configuration not stated) | -48.2
COc1ccc(N(C)C(=O)C2CN(C)CCO2)cc1Cl (configuration not stated) | -46.4

SMILES | cytotoxicity at 10 µM [%]
O=C(Nc1ccc(F)cc1)N1CCC(CO)(Nc2ccccc2)CC1 | 2.94
O=C(NCCO)NC(c1ccccc1)c1ccc2c(c1)CCCO2 (configuration not stated) | 2.73
CCC(O)CN1CCN(C(=O)c2cccc3c2OCC(=O)N3)CC1 (configuration not stated) | -7.55
O=C(Cc1ccn[nH]1)Nc1cncc(Br)c1O | -3.93
CC(C)(C)CC(NC(=O)c1nc(=O)[nH][nH]1)c1ccc(F)cc1 (configuration not stated) | -2.42
COc1ccc(C(=O)NS(=O)(=O)c2ccc(CNC(C)=O)s2)cc1 | 1.81
COCCN(C(=O)c1ccoc1C)c1ccc(C#N)cc1 | -4.9
CC(C(=O)NCC(C)(C)c1ccc(Br)cc1)n1cncn1 (configuration not stated) | 1.73
COc1c(Cl)cc(C(=O)NCc2n[nH]c(C)n2)cc1Cl | 1.42
COc1c(C2CCCN2Cc2nccn2C)c(C)nn1C (configuration not stated) | 3.06
CNS(=O)(=O)CC(=O)N(C1CCCC1)C1CC1 | -2.78
CCC(=O)NCC(CC)Oc1cccc(F)c1 (configuration not stated) | -44
Cc1nc(C)c(S(=O)(=O)NC(=O)c2cccs2)s1 | -0.837
CC(C(=O)Nc1nccs1)N(C)Cc1cccc(C#N)c1 (configuration not stated) | 1.88
CCOc1ccccc1CCC(=O)Nc1c(C)nn(C)c1C | -3.91
CC(NC(=O)CN1CCN(c2cccc(Cl)c2)CC1)c1ccco1 (configuration not stated) | -11.1
N#Cc1cccnc1N[C@@H]1c2ccccc2C[C@@H]1O | 2.28
Cn1ccc(CN2CCCC(CNS(C)(=O)=O)C2)cc1=O (configuration not stated) | 9.31
CC(C)CC(NC(=O)C1=CCCC1)C(=O)N1CCC(CO)CC1 (configuration not stated) | 8.23
O=C(CS(=O)(=O)Cc1nnnn1C1CC1)NCCc1ccccc1 | 2.92
CCN(CC)C(=O)C1CCN(C(=O)Nc2cccnc2OC)CC1 | 19
Cc1cc(C)c(S(=O)(=O)NCCC(=O)NCc2ccoc2)c(C)c1 | 4.05
COc1cc(C)nc(N2CCN(C(=O)CCc3ccco3)CC2)n1 | 7.92

SMILES | cytotoxicity at 10 µM [%]
CC(O)CN1CCN(C(=O)c2ccnc(N(C)C)c2)CC1 (configuration not stated) | 4.37
CC(=O)N1CCCN(C(=O)CN(C)c2ccc(Cl)cn2)CC1 | -7.64
CCCN1CCN(S(=O)(=O)c2ncn(C)c2Cl)CC1 | 9.97
O=C(c1ccc(O)c(Cl)c1)N1CCN(c2nccs2)CC1 | -10.3
Cc1nn(C)c(C)c1CNCc1cccnc1N1CCOCC1 | -138
CS(=O)(=O)Cc1ccc(C(=O)NCC2Cc3ccccc3O2)cc1 (configuration not stated) | 6.6
COc1ccc(Nc2ncccc2C#N)cc1N1CCCC1=O | 6.86
CC(C)C(C#N)N1CCN(Cc2nccn2CC(F)(F)F)CC1 (configuration not stated) | 0.172
Cc1ccc(C2CN(Cc3cnc(-c4ccccn4)s3)CCO2)o1 (configuration not stated) | 2.91
Cn1cc(N2CCCC(Oc3ccc(F)cc3Cl)C2=O)cn1 (configuration not stated) | -3.3
NC(=O)N1CCCN(Cc2cc(F)cc(Br)c2)CC1 | 9.91
CC(C)n1nc2c(cc1=O)CN(CCOc1cccc(C#N)c1)CC2 | 13.6
O=C(O)c1csc(S(=O)(=O)N2CCCc3cccc(OC(F)F)c32)c1 | -13.5
O=C(NCCCC(=O)N1CCN(CC2CC2)c2ccccc21)C1CC1 | -9.59
COc1ccc(C)c2c1N(C(=O)c1cnc3onc(C)c3c1)CCC2 | -1.67
CC(C)c1nc(/C=C/c2cnn(-c3ccccc3)c2)ncc1C(=O)O | -11.3
O=C(CN(CC(O)c1ccc(F)cc1)C1CC1)NC1CCOCC1 (configuration not stated) | 0.0428
CCS(=O)(=O)CCN(C)C(=O)NC(C)c1ccc(C)s1 (configuration not stated) | -9.02
N#Cc1cc(S(N)(=O)=O)ccc1NC1CCc2cc(Cl)ccc21 (configuration not stated) | 29.1
Cc1ccc(NC(=O)N(CCO)CCO)c(OCc2ccccc2)c1 | 18.4
Cc1nnc(Cn2cc(I)cc(C)c2=O)o1 | 0.0894
CN1C(=O)CCN(C(=O)C2CCCCC2)c2ccccc21 | 20.8
CC(C)(C)[S+]([O-])CCNC(=O)c1ccc(Cl)c2cccnc12 (configuration not stated) | -44.5

SMILES | cytotoxicity at 10 µM [%]
COCCN1CCC(CNC(=O)C2(C#N)CCCCC2)CC1 | -11.1
CC(C)N(C)CC(=O)N(C)Cc1nc(C(F)(F)F)cs1 | -2.96
CCS(=O)(=O)N1CCc2c(COC)cncc2C1 | -99
CC(=O)N1CCc2[nH]nc(C(=O)N3CC=CC3)c2C1 | -108
O=C([C@H]1CCCO1)N1CCc2ncc(CN3CCOCC3)n2CC1 | -72.3
CN1CCN(Cc2cnc3n2CCN(C(=O)N2CCCC2)C3)CC1 | -72.3
O=C(CO)N1CCCC2(CCN(c3ccsc3)C2=O)C1 (configuration not stated) | -66.8
COC[C@@H]1CC[C@H]2[C@H](CCN2S(=O)(=O)c2cccc(C)c2)O1 | 3.29
O=c1c2ccc(Cl)cc2ncn1CCCN1CCCCC1CO (configuration not stated) | -2.4
Cc1cc(C)c2nc(C)cc(C(=O)N3CC(O)CO3)c2c1 (configuration not stated) | 16.5
Cc1nc[nH]c1CN1CCn2nc(CN3Cc4ccccc4C3)cc2C1 | 3.79
CCNC(=O)[C@@H]1C[C@H](NC(=O)c2cncnc2C)CN1Cc1ccsc1 | 2.12
CCCc1nc(NC2(COC)CCCC2)c2cnn(C)c2n1 | -1.43
CC(C)(C)CN1CCCC(O)(CN2CCc3[nH]ncc3C2)C1=O (configuration not stated) | -5.14
CN1CC[C@H]2CN(C(=O)c3csc(Cc4ccccc4)n3)C[C@H]21 | -2.45
CCN1CC(C(=O)N2CC(Oc3ccccc3Cl)C2)CC1=O (configuration not stated) | -2.83
CCn1ccc(CN(C)C(=O)CSc2nnc(N)s2)n1 | 3.45
Cn1ncc2c(N3CCC(CCO)CC3)nc(C(C)(C)C)nc21 | 14.6
CC(C)Cc1ncc2c(n1)CN(c1nccc(N(C)C)n1)C2 | -6.1
CC(=O)Nc1ccc(CN2CCc3[nH]cnc3C2c2ccc(C)o2)cc1 (configuration not stated) | 4.93
CN1CCN([C@@H]2CCN(Cc3cccc(-n4cccn4)c3)C[C@H]2O)CC1 | 8.42
CCn1ccnc1C1CCCN(C(=O)c2sc(C)nc2C)C1 (configuration not stated) | 1.24
Cc1cc(C)c2c(N3CCC(O)(Cn4ccnc4)CC3)ncnc2n1 | -3.28

SMILES | cytotoxicity at 10 µM [%]
COCCOC(=O)N1CCC(c2nccn2CC2CC2)CC1 | -2.08
COc1cc(C(N)=O)c(N(C)S(C)(=O)=O)cc1OC | -7.39
O=c1cc(C2CCNCC2)nc(CCCc2ccccc2)[nH]1 | 2.03
CC1CN(Cc2cc(C#N)ccc2F)CCN1Cc1nccn1C (configuration not stated) | -6.33
CCOc1ncccc1NC(=O)N1CCCC(CNC(N)=O)C1 (configuration not stated) | -11.1
Cc1nccc(C(=O)N2CCCC2c2noc(C(C)C)n2)n1 (configuration not stated) | -16.4
Cc1noc(C)c1CN(C)C(=O)NC1CCOCC1 | -14.8
c1cc(-c2nc(CN3CCc4c(ncn4C4CC4)C3)cs2)cs1 | -4.25
c1cncc(-c2noc(CN3CCc4cncnc4C3)n2)c1 | -3.39
CN1CCCC1CNC(=O)CCOc1ccc(Br)cc1 (configuration not stated) | -16.9
Clc1cc(CN2CCCC2Cn2cncn2)c2ncccc2c1 (configuration not stated) | 1.28
Clc1ccc2cccnc2c1CN1CCCC(Cn2cncn2)C1 (configuration not stated) | 8.38
CC(O)CNC(=O)NCc1cccnc1OC1CCCC1 (configuration not stated) | 2.29
Cc1nn(C)c(N(C)C)c1CNCc1ccccc1Cn1cncn1 | 3.85
Cc1nn(C)c(C)c1CCn1cncc1-c1ccc2c(c1)CC(C)N2C (configuration not stated) | -0.168
c1cnc(N2CCCC(NCc3cccc4c3OCCO4)C2)nc1 (configuration not stated) | -8.18
O=C1CC2(CCN(Cc3cccnc3)C2)CN1c1ccc2c(c1)OCO2 (configuration not stated) | -70.2
O[C@@H]1CCN(CC2CCOC2)[C@H]1Cc1cccnc1 (some centres not stated) | -8.56
Cn1cc(N2CC3(CCN(Cc4cccnc4)CC3)OCC2=O)cn1 | -79.3
COc1ccc(CCNC(=O)C2CCC(Cn3cnnn3)CC2)cc1 (configuration not stated) | 10.2

— ChEMBL document CHEMBL4513216, “Probing the Open Global Health Chemical Diversity Library for Multistage-Active Starting Points for Next-Generation Antimalarials” (ACS Infect Dis, 2020)
